Calls of active or inactive are those of the source. No cut-off for these calls is given here.
Columns and labels:
SK-OV-3 [1] = assay: Antitumor activity against human SKOV3 cells expressing RFC/PCFT/FRalpha xenografted in folate-deficient diet fed NCR SCID mouse assessed as log10 of gross cell killing at 16 mg/kg, iv administered every 4 days on day 3, 7, 11 measured twice per week; assay type: functional
Procedure, shortened: (§1)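 Ten-week-old female NCR SCID mice, fed a folate-deficient or standard folate-replete diet, were implanted subcutaneously and bilaterally with SKOV3 tumour fragments. Randomised at 5 mice/group. Dosed intravenously, 0.2 mL per injection, in 5% ethanol/1% Tween-80/0.5% NaHCO3 in water at pH 6.5, on days 3, 7 and 11. Tumours measured twice weekly and mice weighed daily. T/C taken on day 21; growth delay and log cell kill also reported.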

SK-OV-3 [2] = assay: Antitumor activity against human SKOV3 cells expressing RFC/PCFT/FRalpha xenografted in folate-deficient diet fed NCR SCID mouse assessed as delay in tumor growth at 16 mg/kg, iv administered every 4 days on day 3, 7, 11 measured twice per week; assay type: functional, organism-based; procedure, shortened: as §1
Mus musculus = assay: Toxicity in folate-deficient diet fed NCR SCID mouse xenografted with human SKOV3 cells expressing RFC/PCFT/FRalpha assessed as body weight loss at 16 mg/kg, iv administered every 4 days on day 3, 7, 11 relative to control; assay type: organism-based, SK-OV-3; settings: in vivo, 96 h; procedure, shortened: as §1
R2 = assay: Cytotoxicity against PCFT-null Chinese hamster R2 cells assessed as cell growth inhibition after 96 hrs by CellTiter-Blue assay; assay type: cell-based, Cricetulus griseus; settings: R2, 96 h
KB = assay: Antiproliferative activity against human KB cells expressing FRalpha/PCFT/RFC assessed as cell growth inhibition after 96 hrs by CellTiter-Blue assay; assay type: functional, cell-based
IGROV-1 [3] = assay: Antiproliferative activity against human IGROV1 cells after 96 hrs by CellTiter-Blue assay; assay type: functional, cell-based; settings: IGROV-1, 96 h
Procedure, shortened: (§2)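 IGROV1 and SKOV3 cells plated at ~2500–5000 cells/well in folate-free RPMI 1640 with 10% dialyzed FBS, antibiotics and 2 nM LCV, over a range of drug concentrations, ±200 nM folic acid in parallel. Incubated up to 96 h. Viability read by Cell Titer Blue fluorescence (ex 560/em 590 nm).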

SK-OV-3 [4] = assay: Antiproliferative activity against human SKOV3 cells after 96 hrs by CellTiter-Blue assay; assay type: functional, cell-based; settings: SK-OV-3, 96 h; procedure, shortened: as §2
IGROV-1 [5] = assay: Antiproliferative activity against human IGROV1 cells after 96 hrs by CellTiter-Blue assay in presence of 200 nM folic acid; assay type: functional, cell-based; settings: IGROV-1, 96 h
[6] = biological target: T1, Proton-coupled folate transporter (Homo sapiens) (UniProt Q96NT5); assay: Binding affinity to human PCFT expressed in Chinese hamster R2/PCFT4 cells assessed as intracellular drug level at 0.5 uM at 37 degC at pH 5.5 measured over 5 mins; assay type: cell-based
T1 sequence (whole entry): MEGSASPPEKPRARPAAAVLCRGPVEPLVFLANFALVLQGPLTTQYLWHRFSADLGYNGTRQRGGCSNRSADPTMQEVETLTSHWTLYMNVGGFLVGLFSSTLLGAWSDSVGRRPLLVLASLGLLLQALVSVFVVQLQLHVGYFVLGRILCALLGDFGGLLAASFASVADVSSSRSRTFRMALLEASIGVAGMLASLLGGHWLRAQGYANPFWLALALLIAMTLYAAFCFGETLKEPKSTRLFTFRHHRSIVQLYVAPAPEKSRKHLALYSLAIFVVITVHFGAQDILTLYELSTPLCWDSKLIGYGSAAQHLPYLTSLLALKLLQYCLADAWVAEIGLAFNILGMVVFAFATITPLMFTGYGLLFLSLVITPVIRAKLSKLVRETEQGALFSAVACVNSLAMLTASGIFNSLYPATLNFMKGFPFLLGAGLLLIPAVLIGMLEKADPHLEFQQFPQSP

[7] = biological target: T2, Trifunctional purine biosynthetic protein adenosine-3 (Homo sapiens) (UniProt P22102); assay: Inhibition of GARFTase in human KB cells expressing FRalpha/PCFT/RFC assessed as cell growth inhibition after 96 hrs by CellTiter-Blue assay in presence of adenosine; assay type: cell-based
T2 sequence (whole entry): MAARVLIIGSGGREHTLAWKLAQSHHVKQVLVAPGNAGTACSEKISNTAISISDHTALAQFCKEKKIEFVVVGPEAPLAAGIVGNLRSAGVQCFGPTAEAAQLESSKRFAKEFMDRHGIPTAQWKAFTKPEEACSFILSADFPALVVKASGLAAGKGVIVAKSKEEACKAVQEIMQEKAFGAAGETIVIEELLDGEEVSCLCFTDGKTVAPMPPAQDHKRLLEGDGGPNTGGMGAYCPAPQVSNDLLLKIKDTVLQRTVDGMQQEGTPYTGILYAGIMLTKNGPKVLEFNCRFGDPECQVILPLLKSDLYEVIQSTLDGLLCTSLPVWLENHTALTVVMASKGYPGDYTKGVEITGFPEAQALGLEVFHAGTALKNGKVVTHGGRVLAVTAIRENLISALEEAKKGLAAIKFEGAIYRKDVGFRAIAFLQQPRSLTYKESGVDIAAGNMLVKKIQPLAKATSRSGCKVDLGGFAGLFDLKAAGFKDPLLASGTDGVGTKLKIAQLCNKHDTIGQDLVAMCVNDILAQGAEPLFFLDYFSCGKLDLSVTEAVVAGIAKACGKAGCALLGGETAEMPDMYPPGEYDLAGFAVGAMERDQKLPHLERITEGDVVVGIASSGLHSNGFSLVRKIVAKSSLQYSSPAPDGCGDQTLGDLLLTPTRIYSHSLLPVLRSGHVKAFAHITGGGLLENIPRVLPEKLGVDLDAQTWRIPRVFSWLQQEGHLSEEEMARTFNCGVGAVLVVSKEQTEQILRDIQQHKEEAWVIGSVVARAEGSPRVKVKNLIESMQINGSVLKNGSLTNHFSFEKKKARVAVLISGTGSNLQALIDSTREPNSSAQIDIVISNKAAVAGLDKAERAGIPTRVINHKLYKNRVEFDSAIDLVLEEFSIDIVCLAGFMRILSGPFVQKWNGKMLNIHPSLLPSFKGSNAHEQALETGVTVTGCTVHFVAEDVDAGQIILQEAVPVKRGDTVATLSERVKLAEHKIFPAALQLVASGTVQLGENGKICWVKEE

[8] = biological target: T2, Trifunctional purine biosynthetic protein adenosine-3 (Homo sapiens); assay: Inhibition of GARFTase in human KB cells expressing FRalpha/PCFT/RFC assessed as cell growth inhibition after 96 hrs by CellTiter-Blue assay in presence of thymidine; assay type: cell-based
[9] = biological target: T2, Trifunctional purine biosynthetic protein adenosine-3 (Homo sapiens); assay: Inhibition of GARFTase in human KB cells expressing FRalpha/PCFT/RFC assessed as cell growth inhibition after 96 hrs by CellTiter-Blue assay in presence of AICA; assay type: cell-based
[10] = biological target: T3, Trifunctional purine biosynthetic protein adenosine-3 (Homo sapiens, UniProt P22102); assay: Inhibition of GARFTase in human KB cells expressing FRalpha/PCFT/RFC assessed as incorporation of [14C(U)]-glycine into [14C]-formyl GAR preincubated for 1 hr followed by azaserine, L-glutamine, 14C(U)]-glycine addition measured after 16 hrs; assay type: cell-based
T3 sequence (P22102 whole entry): T2 sequence (whole entry)
Procedure, shortened: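 In situ assay in KB cells. Cells were exposed to a range of drug concentrations with [14C]glycine for 16 h under proliferation-assay conditions, with azaserine present. Radiolabelled metabolites were extracted and separated on anion exchange columns, and [14C]formyl GAR quantified. Mean ±SE of three experiments.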

Structure (SMILES): Nc1nc2[nH]c(CCCc3cc(C(=O)N[C@@H](CCC(=O)O)C(=O)O)cs3)cc2c(=O)[nH]1
- LCK (SK-OV-3 [1]): 1.9
- Activity (SK-OV-3 [2]): Active
- Activity (Mus musculus): 12.1%
- IC50 (R2): 290 nM
- IC50 (KB): 0.09 nM
- IC50 (IGROV-1 [3]): 0.77 nM
- IC50 (SK-OV-3 [4]): 15.5 nM
- IC50 (IGROV-1 [5]): 276 nM
- Activity [6]: Active
- inhibition [7]: inactive
- inhibition [8]: Active
- inhibition [9]: inactive
- IC50 [10]: 2.6 nM

From ChEMBL document CHEMBL3627626, “6-Substituted Pyrrolo[2,3-d]pyrimidine Thienoyl Regioisomers as Targeted Antifolates for Folate Receptor α and the Proton-Coupled Folate Transporter in Human Tumors” (J Med Chem, 2015)
